Reference: ChEMBL document CHEMBL1153060, “Part 1: Structure-Activity Relationship (SAR) investigations of fused pyrazoles as potent, selective and orally available inhibitors of p38alpha mitogen-activated protein kinase” (Bioorg Med Chem Lett, 2009)
In brackets after ≈: the same amount, converted by molar mass.

Tests used:
[1] = Clearance in Sprague-Dawley rat at 2 mg/kg, iv; format: ADME, organism-based; set-up: dose 2 mg/kg, route intravenous; details: in vivo
Summary of the method: (§1)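 Male Sprague–Dawley rats given 2.0 mg/kg iv (in DMSO) or 2.0 mg/kg po. Values are the mean of three rats. Reported parameters are CL, Vdss, t1/2, AUC(0-inf) and oral F.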

[2] = target: Mitogen-activated protein kinase 14 (Homo sapiens, UniProt Q16539); experiment: Inhibition of human recombinant p38alpha assessed as phosphorylation of ATF2 by scintillation proximity assay
[3] = tested on: THP-1; experiment: Inhibition of LPS-induced TNFalpha release in human THP1 cells after 3 hrs; format: functional, cell-based; details: THP-1, 3 h
Summary of the method: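 THP1 cell line challenged with LPS, with TNFα secretion as read-out. IC50 is the mean of at least three independent dose–response curves, or of two where flagged.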

[4] = tested on: Blood; experiment: Inhibition of TNF-alpha-stimulated IL8 production in human whole blood incubated for 1 hr before TNFalpha challenge measured after 16 to 18 hrs; format: functional, tissue-based
Summary of the method: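 Human whole blood diluted to 50% and stimulated with TNFα, with IL-8 secretion as read-out. IC50 is the mean of at least three independent dose–response curves, or of two where flagged.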

[5] = target: Mitogen-activated protein kinase 11 (Homo sapiens, UniProt Q15759); experiment: Inhibition of p38beta
[6] = target: T1, Mitogen-activated protein kinase 12 (Homo sapiens, UniProt P53778); experiment: Inhibition of p38-gamma
T1 sequence (P53778 whole entry): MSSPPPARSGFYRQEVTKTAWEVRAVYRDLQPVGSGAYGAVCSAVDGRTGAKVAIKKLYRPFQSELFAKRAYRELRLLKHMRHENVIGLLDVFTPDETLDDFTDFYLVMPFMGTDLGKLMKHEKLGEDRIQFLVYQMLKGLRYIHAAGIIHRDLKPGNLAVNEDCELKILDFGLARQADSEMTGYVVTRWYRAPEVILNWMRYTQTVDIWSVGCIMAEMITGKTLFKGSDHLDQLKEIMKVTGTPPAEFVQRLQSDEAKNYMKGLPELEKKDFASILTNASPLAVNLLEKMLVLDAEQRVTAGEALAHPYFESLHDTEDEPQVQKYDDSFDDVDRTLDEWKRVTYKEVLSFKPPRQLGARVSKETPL

[7] = target: T2, Mitogen-activated protein kinase 13 (Homo sapiens, UniProt O15264); experiment: Inhibition of p38delta
T2 sequence (O15264 whole entry): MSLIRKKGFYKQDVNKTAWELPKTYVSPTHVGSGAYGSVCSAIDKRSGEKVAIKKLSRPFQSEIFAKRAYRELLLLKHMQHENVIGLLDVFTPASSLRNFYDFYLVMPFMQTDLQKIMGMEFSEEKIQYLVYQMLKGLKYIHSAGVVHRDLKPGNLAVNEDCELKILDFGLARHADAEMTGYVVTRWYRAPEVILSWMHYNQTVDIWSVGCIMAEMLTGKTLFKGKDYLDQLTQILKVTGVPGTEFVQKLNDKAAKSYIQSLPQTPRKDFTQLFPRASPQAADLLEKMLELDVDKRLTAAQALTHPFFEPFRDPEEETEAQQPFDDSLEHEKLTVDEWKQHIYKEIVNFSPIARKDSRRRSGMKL

[8] = target: Mitogen-activated protein kinase 8 (Homo sapiens, UniProt P45983); experiment: Inhibition of JNK1
[9] = target: Mitogen-activated protein kinase 9 (Homo sapiens, UniProt P45984); experiment: Inhibition of JNK2
[10] = target: Mitogen-activated protein kinase 10 (Homo sapiens, UniProt P53779); experiment: Inhibition of JNK3
[11] = target: Cytochrome P450 3A4 (Homo sapiens, UniProt P08684); experiment: Inhibition of CYP3A4; format: ADME
[12] = target: T3, Cytochrome P450 1A2 (Homo sapiens, UniProt P05177); experiment: Inhibition of CYP1A2; format: ADME
T3 sequence (P05177 whole entry): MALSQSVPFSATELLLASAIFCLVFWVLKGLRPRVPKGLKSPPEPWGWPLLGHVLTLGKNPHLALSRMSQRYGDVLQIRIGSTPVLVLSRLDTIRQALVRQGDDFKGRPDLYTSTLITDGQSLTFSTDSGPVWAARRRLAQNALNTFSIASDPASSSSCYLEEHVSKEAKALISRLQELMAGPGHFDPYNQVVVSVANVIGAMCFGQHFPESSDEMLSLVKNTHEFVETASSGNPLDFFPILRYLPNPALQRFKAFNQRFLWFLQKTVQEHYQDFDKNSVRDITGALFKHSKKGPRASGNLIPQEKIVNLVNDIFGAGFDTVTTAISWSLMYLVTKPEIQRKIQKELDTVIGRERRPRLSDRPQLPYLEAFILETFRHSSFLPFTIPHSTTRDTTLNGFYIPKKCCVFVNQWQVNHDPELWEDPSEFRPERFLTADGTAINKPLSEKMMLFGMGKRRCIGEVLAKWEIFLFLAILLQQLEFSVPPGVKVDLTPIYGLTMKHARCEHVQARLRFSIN

[13] = target: Cytochrome P450 2C9 (Homo sapiens, UniProt P11712); experiment: Inhibition of CYP2C9; format: ADME
[14] = target: Cytochrome P450 2C19 (Homo sapiens, UniProt P33261); experiment: Inhibition of CYP2C19; format: ADME
[15] = target: Cytochrome P450 2D6 (Homo sapiens, UniProt P10635); experiment: Inhibition of CYP2D6; format: ADME
[16] = Volume of distribution at steady state in Sprague-Dawley rat at 2 mg/kg, iv; format: ADME, organism-based; set-up: dose 2 mg/kg, route intravenous; details: in vivo, read-out: Vdss; summary of the method: as §1
[17] = Half life in Sprague-Dawley rat at 2 mg/kg, iv; format: ADME, organism-based; set-up: dose 2 mg/kg, route intravenous; details: in vivo; summary of the method: as §1
[18] = AUC (0 to infinity) in Sprague-Dawley rat at 2 mg/kg, po; format: ADME, organism-based; set-up: time infinity, dose 2 mg/kg, route oral; details: plasma; summary of the method: as §1
[19] = Oral bioavailability in Sprague-Dawley rat at 2 mg/kg; format: ADME, organism-based; details: in vivo; summary of the method: as §1
[20] = species on record: Rattus norvegicus; experiment: Plasma concentration in Lewis rat at ED50; format: ADME, organism-based; details: in vivo
[21] = Ratio of drug level in brain to plasma in Lewis rat; format: ADME; details: read-out: BPR
[22] = Solubility in 0.01N HCl; format: physicochemical
[23] = Solubility in phosphate buffered saline; format: physicochemical
[24] = Solubility in simulated intestinal fluid; format: physicochemical
[25] = Protein binding in rat plasma by ultrafiltration method; details: read-out: PPB (converted)
[26] = species on record: Homo sapiens; experiment: Protein binding in human plasma by ultrafiltration method; details: read-out: PPB (converted)
[27] = target: RAF proto-oncogene serine/threonine-protein kinase (Homo sapiens) (UniProt P04049); experiment: Inhibition of c-Raf at 1.5 uM; values are per cent of control
[28] = tested on: Rattus norvegicus; experiment: Inhibition of LPS-induced TNFalpha production in po dosed Lewis rat administered 60 mins prior to LPS challenge measured after 90 mins by ELISA
[29] = tested on: Rattus norvegicus; experiment: Inhibition of LPS-induced TNFalpha production in Lewis rat at 0.1 mg/kg, po administered 60 mins prior to LPS challenge measured after 90 mins by ELISA
[30] = tested on: Rattus norvegicus; experiment: Inhibition of LPS-induced TNFalpha production in Lewis rat at 0.3 mg/kg, po administered 60 mins prior to LPS challenge measured after 90 mins by ELISA
[31] = tested on: Rattus norvegicus; experiment: Inhibition of LPS-induced TNFalpha production in Lewis rat at 0.01 mg/kg, po administered 60 mins prior to LPS challenge measured after 90 mins by ELISA
[32] = tested on: Rattus norvegicus; experiment: Inhibition of LPS-induced TNFalpha production in Lewis rat at 0.03 mg/kg, po administered 60 mins prior to LPS challenge measured after 90 mins by ELISA

Sequence of Cytochrome P450 2C19 (P33261 whole entry): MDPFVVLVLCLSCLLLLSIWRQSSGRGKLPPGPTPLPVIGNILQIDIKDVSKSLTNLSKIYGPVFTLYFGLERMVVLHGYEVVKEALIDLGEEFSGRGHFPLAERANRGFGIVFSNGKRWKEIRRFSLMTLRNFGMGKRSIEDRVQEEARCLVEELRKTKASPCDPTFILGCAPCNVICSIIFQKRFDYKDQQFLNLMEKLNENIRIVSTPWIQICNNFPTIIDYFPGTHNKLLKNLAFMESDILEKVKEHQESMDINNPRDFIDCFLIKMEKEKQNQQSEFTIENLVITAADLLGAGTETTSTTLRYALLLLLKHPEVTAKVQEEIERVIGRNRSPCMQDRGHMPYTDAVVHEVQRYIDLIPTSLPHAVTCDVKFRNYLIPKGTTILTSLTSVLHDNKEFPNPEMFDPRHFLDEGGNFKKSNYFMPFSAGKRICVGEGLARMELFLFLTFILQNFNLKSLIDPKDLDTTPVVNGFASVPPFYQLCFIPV
Sequence of Mitogen-activated protein kinase 8 (P45983 whole entry): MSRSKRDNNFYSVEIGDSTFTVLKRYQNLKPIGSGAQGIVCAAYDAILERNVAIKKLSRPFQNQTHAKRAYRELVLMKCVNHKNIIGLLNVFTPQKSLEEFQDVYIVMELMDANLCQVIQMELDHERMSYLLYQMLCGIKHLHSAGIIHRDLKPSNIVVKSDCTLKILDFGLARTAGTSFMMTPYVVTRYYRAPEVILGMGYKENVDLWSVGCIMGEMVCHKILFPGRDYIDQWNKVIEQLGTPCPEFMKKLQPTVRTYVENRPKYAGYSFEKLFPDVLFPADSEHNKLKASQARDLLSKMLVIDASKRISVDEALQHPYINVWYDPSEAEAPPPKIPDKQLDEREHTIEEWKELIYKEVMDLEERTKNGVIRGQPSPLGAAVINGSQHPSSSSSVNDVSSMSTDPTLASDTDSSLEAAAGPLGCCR
Sequence of Mitogen-activated protein kinase 14 (Q16539 whole entry): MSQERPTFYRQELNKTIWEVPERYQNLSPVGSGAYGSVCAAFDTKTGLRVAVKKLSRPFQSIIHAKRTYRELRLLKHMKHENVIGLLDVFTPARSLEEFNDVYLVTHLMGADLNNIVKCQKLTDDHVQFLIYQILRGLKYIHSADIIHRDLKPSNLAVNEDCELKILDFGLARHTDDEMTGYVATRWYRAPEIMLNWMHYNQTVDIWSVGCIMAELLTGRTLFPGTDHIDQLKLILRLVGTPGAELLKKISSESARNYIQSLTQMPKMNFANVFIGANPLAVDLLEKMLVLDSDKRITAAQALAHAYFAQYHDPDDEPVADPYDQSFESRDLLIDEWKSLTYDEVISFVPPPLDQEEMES
Sequence of Cytochrome P450 3A4 (P08684 whole entry): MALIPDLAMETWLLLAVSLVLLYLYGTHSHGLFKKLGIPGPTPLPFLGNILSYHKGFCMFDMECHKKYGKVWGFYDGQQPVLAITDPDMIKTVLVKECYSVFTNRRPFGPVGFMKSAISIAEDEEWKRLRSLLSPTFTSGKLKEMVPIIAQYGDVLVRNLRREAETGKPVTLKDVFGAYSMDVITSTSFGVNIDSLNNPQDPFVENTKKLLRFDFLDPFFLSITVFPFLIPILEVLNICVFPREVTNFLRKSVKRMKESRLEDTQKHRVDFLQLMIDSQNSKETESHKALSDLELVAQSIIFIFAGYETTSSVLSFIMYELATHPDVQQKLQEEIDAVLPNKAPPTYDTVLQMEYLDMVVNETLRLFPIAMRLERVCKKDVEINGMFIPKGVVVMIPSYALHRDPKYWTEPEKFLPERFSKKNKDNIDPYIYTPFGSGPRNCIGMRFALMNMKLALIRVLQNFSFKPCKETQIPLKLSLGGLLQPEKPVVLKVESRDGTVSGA
Sequence of Cytochrome P450 2D6 (P10635 whole entry): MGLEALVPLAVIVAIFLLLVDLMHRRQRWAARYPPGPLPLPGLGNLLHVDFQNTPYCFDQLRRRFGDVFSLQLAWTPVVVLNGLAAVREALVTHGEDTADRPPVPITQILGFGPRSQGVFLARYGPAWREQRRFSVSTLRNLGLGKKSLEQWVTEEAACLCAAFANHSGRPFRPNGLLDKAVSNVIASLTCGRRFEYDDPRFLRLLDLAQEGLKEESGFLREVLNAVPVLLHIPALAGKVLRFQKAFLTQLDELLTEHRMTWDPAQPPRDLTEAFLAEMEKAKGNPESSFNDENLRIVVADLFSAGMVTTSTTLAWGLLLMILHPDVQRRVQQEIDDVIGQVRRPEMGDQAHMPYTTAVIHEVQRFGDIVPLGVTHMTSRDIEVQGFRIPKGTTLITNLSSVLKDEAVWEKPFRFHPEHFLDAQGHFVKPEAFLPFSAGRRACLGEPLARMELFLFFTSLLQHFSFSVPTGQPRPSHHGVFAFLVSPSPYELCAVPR
Sequence of Cytochrome P450 2C9 (P11712 whole entry): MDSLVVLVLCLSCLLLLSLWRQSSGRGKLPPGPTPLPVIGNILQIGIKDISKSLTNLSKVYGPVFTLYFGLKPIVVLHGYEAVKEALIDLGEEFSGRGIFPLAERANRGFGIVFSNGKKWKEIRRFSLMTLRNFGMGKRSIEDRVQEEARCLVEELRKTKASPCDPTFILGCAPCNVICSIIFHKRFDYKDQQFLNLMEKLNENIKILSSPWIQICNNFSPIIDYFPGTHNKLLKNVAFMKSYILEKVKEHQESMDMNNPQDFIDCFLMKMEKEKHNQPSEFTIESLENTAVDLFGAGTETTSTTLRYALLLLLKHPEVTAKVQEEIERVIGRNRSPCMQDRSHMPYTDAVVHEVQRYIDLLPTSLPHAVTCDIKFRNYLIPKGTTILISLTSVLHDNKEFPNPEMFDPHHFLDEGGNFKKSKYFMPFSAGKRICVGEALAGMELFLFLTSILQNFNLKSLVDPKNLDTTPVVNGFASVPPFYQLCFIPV
Sequence of RAF proto-oncogene serine/threonine-protein kinase (Homo sapiens) (P04049 whole entry): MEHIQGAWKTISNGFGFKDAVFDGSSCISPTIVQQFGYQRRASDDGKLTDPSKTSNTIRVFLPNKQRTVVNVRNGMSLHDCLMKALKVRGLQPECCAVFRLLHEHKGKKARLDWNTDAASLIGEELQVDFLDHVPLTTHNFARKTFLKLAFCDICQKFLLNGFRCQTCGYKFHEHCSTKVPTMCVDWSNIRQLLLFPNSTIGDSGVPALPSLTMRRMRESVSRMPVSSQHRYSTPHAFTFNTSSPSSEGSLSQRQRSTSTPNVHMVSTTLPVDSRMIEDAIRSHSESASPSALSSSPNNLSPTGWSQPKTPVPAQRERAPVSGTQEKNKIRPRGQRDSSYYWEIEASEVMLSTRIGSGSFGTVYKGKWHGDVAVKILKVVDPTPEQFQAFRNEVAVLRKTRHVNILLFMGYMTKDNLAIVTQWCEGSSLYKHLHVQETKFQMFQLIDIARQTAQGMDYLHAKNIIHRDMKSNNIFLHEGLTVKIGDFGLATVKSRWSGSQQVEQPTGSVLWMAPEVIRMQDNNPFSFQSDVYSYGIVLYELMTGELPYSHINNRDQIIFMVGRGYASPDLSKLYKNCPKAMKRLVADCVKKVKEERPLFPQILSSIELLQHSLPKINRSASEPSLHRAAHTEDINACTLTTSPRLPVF
Sequence of Mitogen-activated protein kinase 11 (Q15759 whole entry): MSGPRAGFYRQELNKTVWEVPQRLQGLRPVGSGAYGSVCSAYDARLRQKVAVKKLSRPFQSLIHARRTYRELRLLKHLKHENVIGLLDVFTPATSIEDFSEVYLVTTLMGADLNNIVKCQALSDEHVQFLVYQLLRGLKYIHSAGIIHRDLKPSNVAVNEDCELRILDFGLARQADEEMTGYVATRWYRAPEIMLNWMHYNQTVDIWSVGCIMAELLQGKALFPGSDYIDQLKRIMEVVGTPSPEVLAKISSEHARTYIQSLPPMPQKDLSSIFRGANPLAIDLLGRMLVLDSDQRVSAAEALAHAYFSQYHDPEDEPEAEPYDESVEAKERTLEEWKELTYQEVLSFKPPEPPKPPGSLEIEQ
Sequence of Mitogen-activated protein kinase 10 (P53779 whole entry): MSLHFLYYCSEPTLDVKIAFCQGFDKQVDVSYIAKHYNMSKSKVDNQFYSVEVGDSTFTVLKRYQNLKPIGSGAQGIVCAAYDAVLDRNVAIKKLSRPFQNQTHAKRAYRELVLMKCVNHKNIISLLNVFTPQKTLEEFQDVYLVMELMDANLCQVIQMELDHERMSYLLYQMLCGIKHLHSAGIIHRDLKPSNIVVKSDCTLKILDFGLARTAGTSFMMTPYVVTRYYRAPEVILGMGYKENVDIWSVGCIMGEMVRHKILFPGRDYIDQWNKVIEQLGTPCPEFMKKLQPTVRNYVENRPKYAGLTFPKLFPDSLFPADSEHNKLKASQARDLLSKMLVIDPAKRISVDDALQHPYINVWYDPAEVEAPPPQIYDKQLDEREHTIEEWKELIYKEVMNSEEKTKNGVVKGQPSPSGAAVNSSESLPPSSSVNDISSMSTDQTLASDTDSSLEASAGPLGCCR
Sequence of Mitogen-activated protein kinase 9 (P45984 whole entry): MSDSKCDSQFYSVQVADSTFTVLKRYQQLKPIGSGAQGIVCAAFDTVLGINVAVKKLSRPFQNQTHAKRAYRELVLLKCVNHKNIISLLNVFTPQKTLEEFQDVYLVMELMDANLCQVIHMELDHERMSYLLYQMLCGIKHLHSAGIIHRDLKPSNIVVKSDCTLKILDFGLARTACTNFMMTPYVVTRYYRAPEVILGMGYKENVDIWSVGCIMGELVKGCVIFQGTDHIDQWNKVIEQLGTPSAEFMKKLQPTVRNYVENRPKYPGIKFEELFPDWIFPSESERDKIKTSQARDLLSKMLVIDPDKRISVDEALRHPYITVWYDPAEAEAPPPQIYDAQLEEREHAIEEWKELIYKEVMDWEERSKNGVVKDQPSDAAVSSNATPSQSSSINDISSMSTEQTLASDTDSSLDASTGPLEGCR

Cn1c(=O)cc(Nc2cc(C(=O)NC3CC3)ccc2Cl)c2cnn(-c3ccc(F)cc3)c21
clearance [1]: 4.33 mL/min/kg | IC50 [2]: 0.0015 µM | IC50 [3]: 0.0011 µM | IC50 [4]: 0.0025 µM | IC50 [5]: 0.004 µM | IC50 [6]: > 10 µM | IC50 [7]: > 10 µM | IC50 [8]: > 10 µM | IC50 [9]: > 10 µM | IC50 [10]: > 10 µM | IC50 [11]: > 30 µM | IC50 [12]: > 30 µM | IC50 [13]: > 21 µM | IC50 [14]: > 21 µM | IC50 [15]: > 21 µM | Vd [16]: 0.97 L/kg | half-life [17]: 5.8 h | AUC(0-inf) [18]: 6550 ng·h/mL | bioavailability [19]: 84% | Cp [20]: 3.2 ng/mL | Kp [21]: 0.04 | solubility [22]: 31.2 µg/mL (≈ 69 µM) | solubility [23]: 26.6 µg/mL (≈ 58.9 µM) | solubility [24]: 38.8 µg/mL (≈ 85.9 µM) | fraction unbound [25]: 0.03 | fraction unbound [26]: 0.06 | residual activity [27]: 40% | ED50 [28]: 0.1 mg/kg | inhibition in vivo at 0.1 mg/kg [29]: 50.1% | inhibition in vivo at 0.3 mg/kg [30]: 97.4% | inhibition in vivo at 0.01 mg/kg [31]: 21% | inhibition in vivo at 0.03 mg/kg [32]: 5.6%
